# Measurements from different studies.
# Compare with care: the assays were run in different laboratories.
# Organism: Escherichia coli
# Read-out: microbial growth
Compound,method,strain,time,MIC
Cl.N[C@H]1CCN(c2cc(C(=O)NCC(=O)O)ccc2NC(=O)c2cc(Br)c(Br)[nH]2)C1,broth dilution,ATCC25922,,> 32 µg/mL
Cc1nn(-c2ccccc2)c2c1C(c1ccco1)N(C(=O)c1ccncc1)N2 (stereo not drawn),,MTCC739,24 h,64 µg/mL
CO/N=C(\C(=O)N[C@@H]1C(=O)N2C(C(=O)O)=C(CSc3nc(=O)c(O)nn3C)CS[C@H]12)c1csc(N)n1,broth dilution,,,≤ 0.5 µg/mL
CN[C@@H]1[C@@H](O[C@H]2O[C@H](CO)[C@@H](N)[C@H](O)[C@H]2O)OC2C[C@@H](N)[C@@H](O[C@H]3[C@H](O)[C@@H](O)[C@H](N)C[C@@H]3N)OC2[C@@H]1O (stereo partly drawn),,,24 h,2.5 to 5 µM
Cc1[nH]c(C(=O)Nc2ccc(C(=O)NCC(=O)O)cc2N2CC[C@H](NC(=O)OC(C)(C)C)C2)c(Cl)c1Cl,broth dilution,ATCC25922,,> 32 µg/mL
CC1CCC(C(C)C)C(OC(=O)C=Cc2ccc(O)c(O)c2)C1 (stereo not drawn),broth dilution,ATCC25922,,2 µg/mL
CC(C)(C)OC(=O)N[C@@H]1CCN(c2cc(C(=O)NCC(=O)O)ccc2NC(=O)c2cc(Br)c(Br)[nH]2)C1,broth dilution,ATCC25922,,> 32 µg/mL
CC(C)(O/N=C(\C(=O)N[C@@H]1C(=O)N2C(C(=O)[O-])=C(C[n+]3ccccc3)CS[C@H]12)c1csc(N)n1)C(=O)O,broth dilution,ATCC25922,20 h,< 0.5 µg/mL
Cc1nn(-c2ccccc2)c2c1C(c1ccc(Cl)cc1)N(C(=O)c1ccncc1)N2 (stereo not drawn),,MTCC739,24 h,> 100 µg/mL
O=C(C=Cc1ccc(O)c(O)c1)OCCc1ccccc1,broth dilution,ATCC25922,,32 µg/mL
CN(C)c1cc(NC(=O)CNC(C)(C)C)c(O)c2c1C[C@H]1C[C@H]3[C@H](N(C)C)C(O)=C(C(N)=O)C(=O)[C@@]3(O)C(O)=C1C2=O,broth dilution,,,≤ 0.06 µg/mL
Cc1nn(-c2ccccc2)c2c1C(c1c[nH]c3ccccc13)N(C(=O)c1ccncc1)N2 (stereo not drawn),,MTCC739,24 h,> 100 µg/mL
Nc1ccccc1OC(=O)C=Cc1ccc(O)c(O)c1,broth dilution,ATCC25922,,8 µg/mL
Cc1[nH]c(C(=O)Nc2ccc(C(=O)NCC(=O)O)cc2N2CCN(C(=O)OC(C)(C)C)CC2)c(Cl)c1Cl,broth dilution,ATCC25922,,> 32 µg/mL
C[C@@H](O)[C@H]1C(=O)N2C(C(=O)O)=C(SCCNC=N)C[C@H]12,broth dilution,,,≤ 0.06 µg/mL
Cc1ccccc1NC(=O)C=Cc1ccc(O)c(O)c1,broth dilution,ATCC25922,,4 µg/mL
CC(O)CSc1nnc(-c2cc3ccccc3o2)n1-c1ccccc1 (stereo not drawn),,,,10000 µg/mL
O=C(O)c1cn(C2CC2)c2cc(N3CCNCC3)c(F)cc2c1=O,,MTCC739,24 h,32 µg/mL
CC1(C)S[C@@H]2[C@H](NC(=O)[C@H](N)c3ccccc3)C(=O)N2[C@H]1C(=O)O,,,24 h,5 to 10 µM
CC(C)(C)OC(=O)N1CCN(c2cc(C(=O)NCC(=O)O)ccc2NC(=O)c2cc(Br)c(Br)[nH]2)CC1,broth dilution,ATCC25922,,> 32 µg/mL
C[C@@H](O)[C@H]1C(=O)N2C(C(=O)O)=C(S[C@@H]3CN[C@H](C(=O)N(C)C)C3)[C@H](C)[C@H]12,broth dilution,,,≤ 0.06 µg/mL
Cc1ccc(-c2nnc(SCC(C)O)n2-c2ccccc2)cc1 (stereo not drawn),,,,12500 µg/mL
Cc1[nH]c(C(=O)Nc2ccc(C(=O)NCC(=O)O)cc2N2CC[C@H](N)C2)c(Cl)c1Cl.Cl,broth dilution,ATCC25922,,> 32 µg/mL
CC1(C)S[C@@H]2[C@H](NC(=O)[C@H](N)c3ccc(O)cc3)C(=O)N2[C@H]1C(=O)O,broth dilution,,,≤ 0.06 µg/mL
CC(O)CSc1nnc(Cn2cnc3c2c(=O)n(C)c(=O)n3C)n1-c1ccccc1 (stereo not drawn),,,,15000 µg/mL
Cc1[nH]c(C(=O)Nc2ccc(C(=O)NCC(=O)O)cc2N2CCNCC2)c(Cl)c1Cl.Cl,broth dilution,ATCC25922,,> 32 µg/mL
O=C(C=Cc1ccc(O)c(O)c1)Oc1cccc2cccnc12,broth dilution,ATCC25922,,4 µg/mL
Cc1[nH]c(C(=O)Nc2ccc(C(=O)NCc3n[nH]c(=O)o3)cc2N2CCN(C(=O)OC(C)(C)C)CC2)c(Cl)c1Cl,broth dilution,ATCC25922,,> 32 µg/mL
CC(C)NCC(COc1cccc2ccccc12)OC(=O)C=Cc1ccc(O)c(O)c1 (stereo not drawn),broth dilution,ATCC25922,,64 µg/mL
CCC(C)CCCC(=O)N[C@@H](CCN)C(=O)N[C@H](C(=O)N[C@@H](CCN)C(=O)N[C@H]1CCNC(=O)[C@H]([C@@H](C)O)NC(=O)[C@H](CCN)NC(=O)[C@H](CCN)NC(=O)[C@H](CC(C)C)NC(=O)[C@@H](CC(C)C)NC(=O)[C@H](CCN)NC1=O)[C@@H](C)O (stereo partly drawn),broth dilution,,,0.25 µg/mL
